Experiment [1] has as its system Tenebrio molitor. Nature of the experiment: Growth inhibition of last instar larvae of Tenebrio molitor assessed as successful pupation at 120 ug/larvae, applied topically measured every 24 hrs for 30 days. The experiment is classed as functional. Also noted: scale not given: the % may be the effect or the level left. Summed up: (§1)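 Last-instar T. molitor larvae (113–160 mg, from a stock culture kept on wheat bran) were dosed once, topically on the ventral abdominal segments by microsyringe, with 2 µL acetone solution (120 µg compound per larva). Solvent-only controls were included. Larvae were unfed. Pupation and pupal-stage length were scored every 24 h to day 30. n = 60, mean (SE). Pupation was analysed by χ² test and pupal duration by Dunnett test.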

Experiment [2] has as its system Tenebrio molitor. Nature of the experiment: Growth inhibition of last instar larvae of Tenebrio molitor assessed as duration of pupal stage at 120 ug/larvae, applied topically measured every 24 hrs for 30 days. The experiment is classed as functional. In outline:
as §1

Take `C=C(CO)[C@@H]1Cc2cc(C(C)=O)ccc2O1` [BITALIN A]: the Activity in experiment [1] was 75%; in experiment [2] it was 8.6 days.

For the compound `O=C(O)/C=C/c1ccc(O)cc1` [COUMARIC ACID], the Activity was 87% in experiment [1] and 10 days in experiment [2].

With `C=C(COC(C)=O)[C@@H]1Cc2cc(C(C)=O)c(O)cc2O1`, the Activity in experiment [1] worked out at 73.3%; in experiment [2], 11.2 days.

Take `C=C(COC(C)=O)[C@@H]1Cc2cc(C(C)=O)ccc2O1`: the Activity turned out to be 75% in experiment [1] and 9.8 days in experiment [2].

For the compound `CC(=O)c1ccc(O)c(C(=O)C=C(C)C)c1`, the Activity in experiment [1] turned out to be 75%; in experiment [2] it was 11.4 days.

As to `C=C(C)c1cc2cc(C(C)=O)c(O)cc2o1` [EUPARIN], the figures for the Activity in experiment [1] and in experiment [2] were 83% and 10.5 days, respectively.

For the compound `C=C(COC(=O)/C=C/c1ccc(O)cc1)[C@@H]1Cc2cc(C(C)=O)ccc2O1`, the figures for the Activity in experiment [1] and in experiment [2] were 26% and 10.5 days, respectively.

In the case of `CC(C)CCc1cc(CCC(=O)O)ccc1O`, the Activity in experiment [1] was 50%; in experiment [2] it was 10.2 days.

Consider `COC(=O)/C=C/c1ccc2c(c1)CCC(C)(C)O2`, for which the values for the Activity in experiment [1] and in experiment [2] were 87% and 7 days, respectively.

For `O=C(O)/C=C/c1ccccc1` [CINNAMIC ACID], the Activity came to 92% in experiment [1] and 8.7 days in experiment [2].

Regarding `CC(C)=CCc1cc(/C=C/C(=O)O)ccc1O` [DRUPANIN], the Activity in experiment [1] was 63%; in experiment [2], 13 days.

Regarding `CC(=O)c1ccc2c(c1)C(=O)CC(C)(C)O2`, the Activity in experiment [1] came to 87%; in experiment [2] it was 12.1 days.

In the case of `C=C(CO)[C@@H]1Cc2cc(C(C)=O)c(O)cc2O1`, the figures for the Activity in experiment [1] and in experiment [2] were 73% and 11.6 days, respectively.

On to `CC(=O)c1cc2c(cc1O)OC(C)(C)C=C2` [DEMETHYLENCECALIN], for which the Activity in experiment [1] came out at 66.6%; in experiment [2], 11.5 days.

The values above are taken from ChEMBL document CHEMBL1150958, “Growth-inhibitory activities of benzofuran and chromene derivatives toward Tenebrio molitor” (1998).
